# Source: PubChem BioAssay (several laboratories)
# Compounds with a hit are over-represented: about 1.6% of the library has one in this group of screens.
# PG9 Ab binder = small molecules binding HIV-1 gp120 antibody PG9; AID 624416; TR-FRET gp120-PG9 antibody binding; inhibition, % at 6.7 µM; hit rate 0.43% among 360,000; in the data active means inhibition above about 8.5%
# VLA-4 inh = inhibition in a human VLA-4 binding assay; VLA-4 expressing cells, ligand binding flow cytometry; inhibition, % (about 7 µM as worked out from the volumes in the protocol); hit rate 0.2% among 330,000; in the data active means inhibition above about 50%
# NR2E3 ag-1 = agonists of human nuclear receptor NR2E3. Q9Y5X4. GST-NR2E3/biotin-RetCOR TR-FRET, 1536-well. hit rate 0.12% among 320,000. inhibition of corepressor binding, % at 4.78 µM. AID 2300;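 active means percent inhibition above the cutoff of mean plus 3 SD of all tested compounds, set per screening campaign, cut at about 20% in these data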;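 further: 0% = DMSO wells and 100% = biotin wells as full block of FRET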
# Target sequence (Q9Y5X4 whole entry, looked up): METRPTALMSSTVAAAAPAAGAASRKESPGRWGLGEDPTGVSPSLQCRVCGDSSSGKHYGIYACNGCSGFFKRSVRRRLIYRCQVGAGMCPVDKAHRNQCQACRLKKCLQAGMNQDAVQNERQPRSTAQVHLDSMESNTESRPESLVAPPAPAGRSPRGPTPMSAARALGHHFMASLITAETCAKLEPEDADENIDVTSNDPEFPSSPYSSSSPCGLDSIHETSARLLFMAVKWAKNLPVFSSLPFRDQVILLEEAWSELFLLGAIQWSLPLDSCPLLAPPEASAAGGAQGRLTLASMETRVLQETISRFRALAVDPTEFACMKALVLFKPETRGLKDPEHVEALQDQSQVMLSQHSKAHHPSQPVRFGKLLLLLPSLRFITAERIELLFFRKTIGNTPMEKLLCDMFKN
#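 Material: NR2E3–RetCOR corepressor complex | Quantity: 1.35 nM GST-tagged NR2E3 final | Schedule: 5 h at 4 °C | Replication: Singlicate compound wells | Reagent: RetCOR corepressor, biotinylated, 7 nM | Controls: Biotin wells as high control, 0.6% DMSO wells as low control | Signal: TR-FRET, Eu(K)-anti-GST donor, streptavidin-D2 acceptor, ex 340, em 617/671 nm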
# NR2E3 ag-2 = activates human NR2E3 receptor; Q9Y5X4; CHO-S Gal4-NCOR/VP16-NR2E3 two-hybrid, luciferase; inhibition of corepressor binding, % at 3.98 µM; hit rate 0.35% among 360,000;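 active means inhibition above the mean of all tested compounds plus 3 SD, cut at about 70% in these data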;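 further: 0% = DMSO with NR2E3 transfected cells and 100% = cells lacking NR2E3 construct; higher means lower luciferase signal from less NR2E3 corepressor binding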
# Rev-erbA mod = modulators of human Rev-erb alpha DNA binding | P20393 | Rev-erbα–FITC-DNA binding, fluorescence polarization, 90 min | hit rate 0.79% among 370,000 | activity, % at 10 µM;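 active means activity above about 14%, limit read from the data; passing the limit was not always enough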;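 further: 0% = DMSO wells with 35 nM protein and 100% = DMSO wells with 750 nM protein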
# Rev-erbA confirm = confirmation of modulators of human Rev-erb alpha DNA binding. shares compounds with Rev-erbA mod. Rev-erb alpha FITC-DNA binding, fluorescence polarization, 90 min. activation, % at 25 µM. hit rate 61% among 3,000. AID 1259319;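 active means activation at or above a set limit, or at least 3 SD above the negative control mean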;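 further: 0% = 35 nM protein with DMSO and 100% = 750 nM protein high control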
# RORg DNA counter = RORgamma DNA-binding activity, dose-response counter-screen; shares compounds with Rev-erbA mod; purified RORgamma protein-FITC-DNA binding, fluorescence polarization; IC50, µM; hit rate 8% among 910; AID 1259320;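 active means Compounds whose fitted half-maximal concentration for disrupting protein-DNA binding is below 10 micromolar; the record names Rev-erb in its text, so the target is in doubt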
# Numbers without * were called inactive; i = inactive; . = no result shown; ! = a repeat was not active.
SMILES,PG9 Ab binder,VLA-4 inh,NR2E3 ag-1,NR2E3 ag-2,Rev-erbA mod,Rev-erbA confirm,others
CCOc1ccc(CNC(=O)Cn2c(=O)c3cccn3c3ccccc32)cc1,1,-122,2,5,39*,24*,
Cc1ccc2c(c1)sc(=NC(=O)c1cccs1)n2C,0,-1,0,-76,43*,10,
O=C(Nc1ccc(Cl)cn1)c1cc2c(s1)-c1ccccc1OC2,0,14,-1,-26,30*,7,
O=C(CSc1nc2ccccc2c(=O)n1-c1ccc(F)cc1)Nc1cc(S(=O)(=O)N2CCOCC2)ccc1Cl,-1,0,-1,-11,65*,34*,RORg DNA counter=>40
CC1=CC(=O)C=C(C)C1=NOc1ccccc1[N+](=O)[O-],8,-1,2,8,2,.,
Cc1ccc(C)c(N2CCN(S(=O)(=O)c3ccc(-c4ccc(=O)[nH]n4)o3)CC2)c1,-3,9,-3,-16,33*,12,
CC(C)C[C@@H]1NC(=O)[C@H](Cc2ccccc2)N(C)C(=O)[C@H](C)NC(=O)c2ccccc2NC(=O)[C@H](Cc2ccc(O)cc2)N(C)C1=O,0,17,-1,15,-3,.,
CCN(CC)C(=O)c1ncn2c1C(=O)NC[C@H]2C,-1,.,.,.,-2,.,
CCOC(=O)c1sc2nc(C)nc(NC3CCC(O)CC3)c2c1C (stereo not drawn),-2,-4,-1,-10,24*,3,
CCOC(=O)c1ccc2c(c1)C1C=CCC1C(C(=O)O)N2 (stereo not drawn),.,0,9,.,.,.,
Cc1ccc(OCc2nn3c(C4CCCCC4)nnc3s2)cc1,.,.,.,.,2,.,
COc1cccc(-c2nc(-c3ccc(NC(=O)Cc4ccccc4OC)cc3)no2)c1,.,.,.,-4,.,.,
COCCN=C1NN=C(c2cc(C)n(CC3CCCO3)c2C)CS1 (stereo not drawn),0,0,0,-17,-2,.,
Cc1cc(C)c(NC(=O)CSc2nc(COc3ccccc3)nc3ccccc23)c(C)c1,0,-5,-5,-26,55*,47*,RORg DNA counter=>40
COC(=O)CNC(=O)CNC(=O)c1nn(-c2ccc(OC)c(OC)c2)c(=O)c2ccccc12,-3,20,-1,10,1,.,
NS(=O)(=O)c1ccc(CCNC(=O)c2cc3ccccc3s2)cc1,-1,-12,-1,7,23*,6,
CCn1c(/C=C/c2c(C)[nH]c3ccccc23)nc2ccccc2c1=O,-1,-2,1,2,59*,29*,
COc1ccc(-c2cc3nc[nH]c(=O)c3s2)cc1,1,18,1,-87,42*,15,
O=C(Nc1ccc(NC(=O)c2ccccc2Cl)c(Cl)c1)c1ccccn1,.,.,.,.,2,.,
CCOC(=O)CC[C@@]1(C(=O)OCC)C[C@@H](CC(=O)NCc2cccs2)C(=O)N2CCCC=C21,.,.,.,.,-1,.,
Cc1ccc(-c2nc3ccccc3s2)cc1NC(=O)c1cc(-n2cnnc2)ccc1Cl,4,-16,0,-22,33*,32*,RORg DNA counter=>40
CCCNC(=O)c1cc(-c2ccccc2)c(N2CCCCC2)s1,3,-12,3,-22,93*,27*,
COc1ccc2c(c1)c(=O)c(C(=O)c1ccc(F)cc1)cn2CC(=O)Nc1ccc(F)cc1,7,-5,8,-11,33*,26*,
CC(C)CN1C(=O)[C@]2(CC(=O)N(C)C2c2ccccc2)c2cc(-n3cc(-c4ccccc4)nn3)ccc21 (stereo partly drawn),.,.,.,.,-6,.,
Cc1ccc(-c2csc3nc[nH]c(=S)c23)cc1C,-1,4,0,43,24*,32*,RORg DNA counter=>40
SMILES,PG9 Ab binder,VLA-4 inh,NR2E3 ag-1,NR2E3 ag-2,Rev-erbA mod,Rev-erbA confirm,others
CCCC1CCC2(CCC(=O)N2CCSc2ccccc2)CC1 (stereo not drawn),.,.,.,.,7,.,
O=C(NCc1cccs1)c1cc(-c2ccccc2)nc2ccccc12,-2,-1,0,-6,-2,.,
Cc1cc(C)c2nc(SCC(=O)NCC3CCCO3)c(C#N)cc2c1 (stereo not drawn),-1,0,-2,-6,60*,42*,RORg DNA counter=>40
COc1ccc(NC(=O)CN2C(=O)NC(C)(c3ccc(C)cc3)C2=O)cn1 (stereo not drawn),-1,22,0,17,0,.,
CC1Cc2ccccc2N1S(=O)(=O)c1cccc(C(=O)NCc2ccncc2)c1 (stereo not drawn),0,-8,4,40,3,.,
CCOC(=O)c1sc(=NC(=O)c2ccc(OC(C)C)cc2)n(C)c1C,0,17,-1,-30,44*,38*,RORg DNA counter=4.4*
O=C(NCC(c1ccccc1)c1ccccc1)[C@H](Cc1ccccc1)NC1(C(=O)NC2CCCCC2)CCOCC1,.,.,.,.,2,.,
COc1cccc(/C=N/N2CCN(C3c4ccccc4-c4ccccc43)CC2)c1O,0,-3,-1,24,11,.,
CC(C)Oc1ccc(CNC(=O)c2ccc3nc(N4CCOCC4)sc3c2)cc1,2,4,-1,-12,-4,.,
O=C(O)c1ccc(-c2ccc(/C=N/Nc3ccc([N+](=O)[O-])cc3)o2)cc1,-1,-103,0,-67,21*,18*,
Cc1ccc(NC(=O)CSc2nc3ccccc3c3nc4ccccc4n23)cc1,3,-14,-2,-42,58*,10,
COc1ccc(-c2csc3nc(-c4ccc(C)cc4)oc(=O)c23)cc1OC,0,26,2,-1,27*,-4,
COc1ccccc1NC(=O)c1cnc(SCC(=O)NCCc2ccccc2)n(C)c1=O,2,-5,0,-20,14*,32*,RORg DNA counter=i
O=C(NCCCN1CCCC1=O)[C@H](CSCc1ccccc1)N1Cc2ccccc2C1=O,-1,-4,5,-14,1,.,
Cc1ccc2nc(/C(C#N)=C/c3ccc(-c4ccccc4C(=O)O)o3)[nH]c2c1,-18,14,-3,-33,41*,31*,RORg DNA counter=>40
O=C(COC(=O)c1ccc2ccccc2c1O)Nc1ccccc1,1,.,.,-12,59*,28*,
CCC(=O)N=c1sc2cc(F)cc(F)c2n1C,-1,13,2,-37,-6,.,
O=C(CNC(=O)c1sc2ccccc2c1Cl)NCc1ccccc1,-9,-5,-8,-37,22*,11,
CCC(C(=O)Nc1nnc(-c2ccco2)s1)c1ccccc1 (stereo not drawn),1,-2,-1,-6,15*,5,
Cc1ccc(Cl)cc1N1CCN(S(=O)(=O)c2ccc(-c3ccc(=O)[nH]n3)o2)CC1,0,-2,-4,-17,135*,138*,RORg DNA counter=>40
COC(=O)Cn1c(=NC(=O)c2cc(OC)cc(OC)c2)sc2cc(OC)ccc21,2,11,-3,-22,31*,5,
